Measurements taken from ChEMBL document CHEMBL1154507, “Synthesis and characterization of Deltalac-acetogenins that potently inhibit mitochondrial complex I” (Bioorg Med Chem, 2009).
Active and inactive are the calls of the source. The rule behind the calls is not given here.

Legend:
MCF7 [1] = experiment: Induction of shift to glycolysis in human MCF7 cells assessed as lactate production at < 0.15 uM after 3 hrs; type: functional
[2] = Cytotoxicity against human MCF10A cells by MTT assay; type: cell-based; settings: MCF-10A
M059J [3] = experiment: Cytotoxicity against human M059J ATCC CRL2366 cells by MTT assay; type: functional, cell-based
MCF7 [4] = experiment: Cytotoxicity against human MCF7 cells by MTT assay; type: functional, cell-based
[5] = Inhibition of Electron transport protein complex 1 in bovine heart submitochondrial particles assessed as NADH oxidase activity by spectrophotometric analysis; design: species or system Bos taurus
Outline: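 Beef-heart inverted SMP (stored at −80 °C in 0.25 M sucrose, 10 mM Tris-HCl pH 7.4) diluted to 0.5 mg/mL and NADH-activated. Inhibitor pre-equilibrated with SMP 5 min in 50 mM Hepes pH 7.5, 5 mM MgCl2. NADH started the reaction. Initial linear rates were read at 340 nm, 30 °C, with DMSO ≤2%. IC50 is half-maximal inhibition of control; mean ± SD, three independent experiments.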

[6] = Inhibition of Electron transport protein complex 1 in bovine heart submitochondrial particles assessed as NADH ubiquinone oxidoreductase oxidase activity by spectrophotometric analysis in presence of exogenous ubiquinone 1; design: species or system Bos taurus
Outline: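 Activated beef-heart inverted SMP were pre-equilibrated with inhibitor 5 min, then NADH was added at 30 °C. Medium: 0.25 M sucrose, 1 mM MgCl2, 2 mM KCN, antimycin A, ubiquinone Q1, 50 mM phosphate pH 7.4. Rate was followed at 340 nm, DMSO ≤2%. IC50 is half-maximal inhibition of control; mean ± SD of three independent experiments.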

A549 [7] = experiment: Cytotoxicity against human A549 cells by MTT assay; type: functional, cell-based
[8] = Cytotoxicity against mouse 3LL cells by MTT assay; type: functional, cell-based
MCF7 [9] = experiment: Induction of shift to glycolysis in human MCF7 cells assessed as lactate production at 6.6 uM after 3 hrs; type: functional
[10] = Cytotoxicity against human M059K ATCC CRL2365 cells by MTT assay; type: functional, cell-based
Bos taurus [11] = species: Bos taurus; experiment: Inhibition of Electron transport protein complex 1 in bovine heart submitochondrial particles assessed as residual NADH ubiquinone oxidoreductase oxidase activity at 1 uM by spectrophotometric analysis in presence of exogenous ubiquinone 1
MCF7 [12] = experiment: Induction of shift to glycolysis in human MCF7 cells assessed as lactate production at 0.44 uM after 3 hrs; type: functional
Bos taurus [13] = species: Bos taurus; experiment: Inhibition of Electron transport protein complex 1 in bovine heart submitochondrial particles assessed as residual NADH oxidase activity at 1 uM by spectrophotometric analysis
MCF7 [14] = experiment: Cytotoxicity against human MCF7 cells by SRB assay; type: functional, cell-based
3LL = experiment: Cytotoxicity against mouse 3LL cells by SRB assay; type: functional, cell-based
M059J [15] = experiment: Cytotoxicity against human M059J ATCC CRL2366 cells by SRB assay; type: functional, cell-based
A549 [16] = experiment: Cytotoxicity against human A549 cells by SRB assay; type: functional, cell-based
[17] = Cytotoxicity against human MCF10A cells by SRB assay; type: cell-based; settings: mcf-10a
ATCC CRL2365 = experiment: Cytotoxicity against human M059K ATCC CRL2365 cells by SRB assay; type: functional, cell-based
MCF7 [18] = experiment: Induction of shift to glycolysis in human MCF7 cells assessed as lactate production at 0.38 uM after 3 hrs; type: functional
MCF7 [19] = experiment: Induction of shift to glycolysis in human MCF7 cells assessed as lactate production at 18.2 uM after 3 hrs; type: functional

| Structure (SMILES) | IC50 [2] [µM] | IC50 (M059J [3]) [µM] | IC50 (MCF7 [4]) [µM] | IC50 [5] [µM] | IC50 [6] [µM] | IC50 (A549 [7]) [µM] | IC50 [8] [µM] | IC50 [10] [µM] | Activity (Bos taurus [11]) [%] | Activity (Bos taurus [13]) [%] | also measured |
| --- | --- | --- | --- | --- | --- | --- | --- | --- | --- | --- | --- |
| CCCCCC[C@H]1C(=O)O[C@H](C)[C@H](NC(=O)c2cccc(NC=O)c2O)C(=O)O[C@@H](C)[C@@H]1OC(=O)CC(C)C [ANTIMYCIN A] | – | – | – | – | – | – | – | – | – | – | Activity (MCF7 [1]): 1520 µM |
| CCCCCCCCCC[C@@H](O)[C@H]1CC[C@H]([C@H]2CC[C@H]([C@H](O)CCCCCCCCCC)O2)O1 [dleta-lac-Acetogenin] | > 20 | > 20 | > 20 | 0.0123 | 10.4 | > 20 | 0.99 | > 20 | – | – | Activity (MCF7 [9]): 616 µM |
| CCCCc1ccc(OCCC#CC[C@@H](O)[C@H]2CC[C@H]([C@H]3CC[C@H]([C@H](O)CC#CCCOc4ccc(CCCC)cc4)O3)O2)cc1 | > 16 | > 16 | > 16 | 0.0388 | 1.7 | > 16 | 0.48 | 14.6 | 25 | 18 | Activity (MCF7 [12]): 1280 µM |
| CCCCCCCC#CC[C@@H](O)[C@H]1CC[C@H]([C@H]2CC[C@H]([C@H](O)CC#CCCCCCCC)O2)O1 | 2 | > 20.9 | 7.6 | 0.0301 | 0.048 | 13.2 | 5.2 | 20.3 | 18 | 12 | Activity (MCF7 [14]): Active; Activity (3LL): Active; Activity (M059J [15]): Active; Activity (A549 [16]): Active; Activity [17]: Active; Activity (ATCC CRL2365): Active; Activity (MCF7 [18]): 1080 µM |
| CCCCc1ccc(OCCCCC[C@@H](O)[C@H]2CC[C@H]([C@H]3CC[C@H]([C@H](O)CCCCCOc4ccc(CCCC)cc4)O3)O2)cc1 | > 16 | > 16 | > 16 | 0.0196 | > 15 | > 16 | 0.64 | > 16 | – | – | Activity (MCF7 [19]): 572 µM |
